Experimental data from paper PMC6957770 (Biochemical Journal, 2020).
Several values for one entry are separate records, joined by “and”; a condition that tells them apart may be missing. Identical values can stand only once. Entries after “also recorded” stand apart in the source; their conditions may differ. Like-named read-outs stand apart in the source and are kept apart here.

Tests used:
[1] = molecular target: PilBΔN (truncated CtPilB without the first 139 residues) (Chloracidobacterium thermophilum); test: SEC
PilBN = molecular target: T1, PilBN (Chloracidobacterium thermophilum, UniProt G2LDI3); test: ITC ligand binding to PilBN; conditions: for binding detected by ITC: 30 μM PilBN, Supplementary Figure S4A,B
T1 sequence (G2LDI3 1-146): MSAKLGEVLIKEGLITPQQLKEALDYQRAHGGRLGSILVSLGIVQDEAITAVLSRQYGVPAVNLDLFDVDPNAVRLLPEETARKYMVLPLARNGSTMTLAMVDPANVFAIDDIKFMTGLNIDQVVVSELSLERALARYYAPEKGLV
Procedure, shortened: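 ITC at 25 °C, 300 rpm stirring. His-tagged PilBN (expressed in E. coli BL21(DE3)) was purified by Ni-NTA and size exclusion, dialysed into activity buffer, and set at 30 μM final in the cell. Syringe held 0.5 mM cdG, given as one 0.4 μl and 29 × 1 μl injections 150 s apart. Buffer-only heats were subtracted. Fit used a single-set-of-identical-sites model; ≥3 independent runs.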

PilBΔN = molecular target: T2, PilBΔN (Chloracidobacterium thermophilum, UniProt G2LDI3); test: ITC ligand binding to PilBΔN; conditions: for ΔG / ΔH / N, number of ligand binding sites per protein: ITC; for ΔG / ΔH: 25 °C; for N, number of ligand binding sites per protein: per PilBΔN hexamer
T2 sequence (G2LDI3 140-614): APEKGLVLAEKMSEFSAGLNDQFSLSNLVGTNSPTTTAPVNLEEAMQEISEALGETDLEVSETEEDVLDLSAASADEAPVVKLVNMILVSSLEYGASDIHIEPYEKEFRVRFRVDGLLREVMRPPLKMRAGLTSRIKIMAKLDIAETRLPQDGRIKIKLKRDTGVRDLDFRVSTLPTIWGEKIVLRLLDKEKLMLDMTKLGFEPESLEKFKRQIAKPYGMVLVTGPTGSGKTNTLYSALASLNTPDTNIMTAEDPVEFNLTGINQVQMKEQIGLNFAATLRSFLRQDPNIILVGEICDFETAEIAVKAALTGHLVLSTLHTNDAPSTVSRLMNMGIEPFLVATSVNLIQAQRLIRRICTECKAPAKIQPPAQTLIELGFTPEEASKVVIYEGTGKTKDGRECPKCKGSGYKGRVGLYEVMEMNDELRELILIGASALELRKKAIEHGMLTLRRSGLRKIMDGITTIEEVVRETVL

[2] = molecular target: T3, Full-length PilB (CtPilB) (Chloracidobacterium thermophilum, UniProt G2LDI3); test: ITC ligand binding to full-length PilB with or without effector; conditions: for N, number of ligand binding sites per protein: per PilB hexamer
T3 sequence (G2LDI3 1-614): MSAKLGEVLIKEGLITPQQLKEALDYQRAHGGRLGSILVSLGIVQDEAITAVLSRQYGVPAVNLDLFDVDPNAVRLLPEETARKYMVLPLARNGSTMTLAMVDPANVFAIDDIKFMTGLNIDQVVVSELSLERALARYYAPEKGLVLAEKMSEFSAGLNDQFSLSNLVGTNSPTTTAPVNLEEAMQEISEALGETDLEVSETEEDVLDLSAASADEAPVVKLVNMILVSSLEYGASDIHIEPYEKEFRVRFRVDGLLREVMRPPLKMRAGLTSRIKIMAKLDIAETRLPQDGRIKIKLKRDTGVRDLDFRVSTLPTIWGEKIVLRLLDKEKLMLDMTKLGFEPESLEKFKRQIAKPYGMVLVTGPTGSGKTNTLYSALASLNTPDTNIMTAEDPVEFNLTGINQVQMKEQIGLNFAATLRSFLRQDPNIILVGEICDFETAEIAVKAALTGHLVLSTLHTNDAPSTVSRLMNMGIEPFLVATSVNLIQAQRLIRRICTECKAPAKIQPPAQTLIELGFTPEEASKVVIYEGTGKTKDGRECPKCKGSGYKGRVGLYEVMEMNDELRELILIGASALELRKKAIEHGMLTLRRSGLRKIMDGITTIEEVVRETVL
Procedure, shortened: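 ITC at 25 °C using full-length hexameric PilB (expressed in E. coli XL1-Blue; Ni-NTA/SEC) dialysed into activity buffer. cdG runs: 5.3 μM protein, 0.5 mM cdG, one 0.4 μl then 29 × 1 μl injections, 150 s apart. ATPγS/ADP runs: 15 μM protein, 1 mM titrant, one 0.4 μl then 39 × 1 μl injections, 120 s apart. Optional effector pre-incubation: 15 min on ice (cdG 100 μM; ATPγS/ADP 50 μM). Buffer-only heats subtracted; single-site fit.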

[3] = tested on: full-length CtPilB ATPase; test: Malachite green-based ATPase assay of full-length CtPilB in the presence of cdG; assay type: biochemical, Chloracidobacterium thermophilum
Procedure, shortened: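 Full-length PilB (75 nM) ATPase was read by malachite green phosphate endpoint after 15 min at 54 °C in activity buffer, with cdG at 0, 2 or 200 μM. Kinetic runs used 0.5 and 1.0 mM ATP with or without cdG. No-protein ATP blanks served as controls.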

VcMshE = conditions: in vitro; cited from earlier work

Compound	ΔH ([2]; ITC, 25 °C, no effector)	N, number of ligand binding sites per protein ([2]; ITC, no effector)	binding detected by ITC (PilBN)	ΔG (PilBΔN; no effector)	ΔH (PilBΔN; no effector)	N, number of ligand binding sites per protein (PilBΔN; no effector)	ΔG ([2]; ITC, 25 °C, no effector)	ΔG ([2]; effector cdG 100 μM)	ΔH ([2]; effector cdG 100 μM)	N, number of ligand binding sites per protein ([2]; effector cdG 100 μM)	other results
PilBΔN (truncated CtPilB without the first 139 residues) (from UniProt A0ABV9NNI3 140-574) (domain or fragment)											stoichiometry N [1]: 6
Nc1nc2c(ncn2[C@@H]2O[C@@H]3COP(=O)(O)O[C@H]4[C@@H](O)[C@H](n5cnc6c(=O)[nH]c(N)nc65)O[C@@H]4COP(=O)(O)O[C@H]3[C@H]2O)c(=O)[nH]1 [cdG, cyclic-di-GMP]	-14.5 kcal/mol and -14.5 ± 0.13 kcal/mol	5.83±0.01									Kd (PilBN): 0.107 ± 0.014 µM; ΔG (PilBN; ITC, 25 °C, no effector): -9.5 kcal/mol; ΔH (PilBN; ITC, 25 °C, no effector): -7.4 ± 0.5 kcal/mol; −TΔS (PilBN; ITC, 25 °C, no effector): -2.1 kcal/mol; N, number of ligand binding sites per protein (PilBN; ITC, no effector, PilBN monomer): 1.09±0.03; binding detected by ITC (PilBΔN; 5.3 μM PilBΔN, Supplementary Figure S4C): Nor was there any detectable binding; Kd ([2]; apparent dissociation constant KD, ITC, 25 °C, no effector, 5.3 μM PilB): 0.053 ± 0.01 µM; ΔG ([2]; effector ADP 50 μM): -10.6 kcal/mol; ΔH ([2]; effector ADP 50 μM): -12.0 ± 0.09 kcal/mol; N, number of ligand binding sites per protein ([2]; effector ADP 50 μM): 5.94±0.09; ΔH ([2]; effector ATPγS 50 μM): -14.0 ± 0.3 kcal/mol; N, number of ligand binding sites per protein ([2]; effector ATPγS 50 μM): 6.33±0.08; effect on ATPase activity, kinetic assay ([3]; cdG 0, 2 or 200 μM, ATP 0.5 and 1.0 mM, Supplementary Figure S5): not statistically significant; also recorded: did not affect; effect on ATPase activity, endpoint assay ([3]; cdG at 0, 2 and 200 μM, data not shown): no difference; effect of cdG on ATPase activity (VcMshE): only to a very limited extent
Nc1ncnc2c1ncn2[C@@H]1O[C@H](COP(=O)(O)OP(=O)(O)O)[C@@H](O)[C@H]1O [ADP]	-15.4 kcal/mol and -15.4 ± 1.0 kcal/mol	2.20±0.02	no detectable binding; also recorded: without detectable binding	-7.0 kcal/mol	-16.2 kcal/mol and -16.2 ± 0.4 kcal/mol	2.20±0.03	-7.3 kcal/mol	-6.9 kcal/mol	-46.2 kcal/mol and -46.2 ± 1.6 kcal/mol	1.79±0.06	Kd ([2]; read-out: apparent dissociation constant KD, ITC, 25 °C, no effector, 15 μM PilB): 4.3 ± 1 µM
Nc1ncnc2c1ncn2[C@@H]1O[C@H](COP(=O)(O)OP(=O)(O)OP(=O)(O)O)[C@@H](O)[C@H]1O [ATP]											N, stoichiometry per PilB hexamer ([2]; ITC with ATP, hydrolysis interferes): 2
Nc1ncnc2c1ncn2[C@@H]1O[C@H](CO[P@](=O)(O)O[P@](=O)(O)O[P@@](=O)(O)S)[C@@H](O)[C@H]1O [ATPγS]	-10.3 ± 0.3 kcal/mol	2.8 and 2.8±0.06	no detectable binding; also recorded: without detectable binding	-7.2 kcal/mol	-11.5 kcal/mol and -11.5 ± 0.6 kcal/mol	2.42±0.07	-7.4 kcal/mol	-7.4 kcal/mol	-10.3 ± 0.3 kcal/mol	2.91±0.04	Kd (PilBΔN): 5.2 ± 0.7 µM; KD for PilBΔN higher than KD for full-length PilB (PilBΔN; PilBΔN versus full-length PilB, no effector): ~40%; Kd ([2]; apparent dissociation constant KD, ITC, 25 °C, no effector, 15 μM PilB): 3.8 ± 0.5 µM
